The source of these data is ChEMBL document CHEMBL3102838, “Synthesis of RCAI-172 (C6 epimer of RCAI-147) and its biological activity” (2014).

Experiment [1] has as its system Mus musculus. Briefly: Immunostimulatory activity in C57BL/6 mouse autoimmune encephalomyelitis model assessed as decrease in IFNgamma secretion inoculated with compound-treated GM-CSF-induced dendritic cells administered on day 3 and 5 relative to KRN7000. It is filed as functional. Further details: scale not given: the % may be the effect or the level left.
Experiment [2] relates to Mus musculus. Briefly: Immunostimulatory activity in C57BL/6 mouse autoimmune encephalomyelitis model assessed as IL-4 secretion inoculated with compound-treated GM-CSF-induced dendritic cells administered on day 3 and 5 relative to KRN7000. The experiment is classed as functional.
In experiment [3] the test system is Mus musculus. Kind of experiment: Immunomodulatory activity in mouse assessed as IFNgamma secretion at 10 ug/mL, iv relative to KRN7000. The experiment is classed as functional. In short, it runs like this: (§1)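 Female-unspecified mice given glycolipid via tail vein: DMSO stock (1.0 mg/mL) diluted to 10 μg/mL in Dulbecco's PBS just before use; 200 μL injected (2 μg/mouse). Retro-orbital blood drawn into heparinized capillaries at set time points and plasma prepared. Plasma IFN-γ and IL-4 quantified by cytometric bead array. Means ±SD, three mice.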

For experiment [4], the system named is Mus musculus. Kind of experiment: Immunomodulatory activity in mouse assessed as increase in IL-4 secretion at 10 ug/mL, iv relative to KRN7000. It is filed as functional. The procedure, abridged: as §1
For experiment [5], the species on record is Mus musculus. Briefly: Ratio for reduction of IL-4 secretion in mouse to reduction of IFNgamma secretion in mouse. The experiment is classed as functional.
The test system of experiment [6] is Mus musculus. Kind of experiment: Immunomodulatory activity in mouse assessed as reduction of IFNgamma secretion at 10 ug/mL, iv relative to KRN7000. It is filed as functional. Further details: scale not given: the % may be the effect or the level left. In short, it runs like this:
as §1

For experiment [7], the system named is Mus musculus. Briefly: Immunomodulatory activity in mouse assessed as reduction of IL-4 secretion at 10 ug/mL, iv relative to KRN7000. The experiment is classed as functional. The arrangement: scale not given: the % may be the effect or the level left. The procedure, abridged:
as §1

The test system of experiment [8] is Mus musculus. Kind of experiment: Immunomodulatory activity in mouse assessed as reduction of IL-4 secretion at 10 ug/mL, iv relative to RCAI-147. The arrangement: scale not given: the % may be the effect or the level left. It is filed as functional.
Experiment [9] has as its system Mus musculus. Briefly: Immunostimulatory activity in C57BL/6 mouse autoimmune encephalomyelitis model inoculated with compound-treated GM-CSF-induced dendritic cells administered on day 3 and 5. It is filed as functional, organism-based. The procedure, abridged: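 EAE in female C57BL/6 mice was induced on day 1 by subcutaneous MOG35-55/CFA emulsion at two lower-back sites, with an additional adjuvant given intraperitoneally on days 1 and 3. Bone-marrow GM-DC were raised with GM-CSF (10 ng/mL, 5 days), CD11c-enriched, then pulsed with glycolipid (100 ng/mL; 5×10^6 cells/mL, 24 h). Mice were scored daily to day 30 on a 0–5 scale in 0.5 steps.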

The subject of experiment [10] is Mus musculus. Kind of experiment: Immunomodulatory activity in mouse assessed as IL-4 secretion at 10 ug/mL, iv relative to KRN7000. It is filed as functional. The procedure, abridged:
as §1

Active and inactive are the calls of the source. No cut-off for these calls is given here.

With `CCCCCCCCCCCCCCCCCCCCCC[C@@H](O)[C@@H](O)[C@@H](O)C(=O)N[C@@H](CO[C@H]1O[C@H](CO)[C@H](O)[C@H](O)[C@H]1O)[C@H](O)[C@H](O)CCCCCCCCCCCCCC`, the Activity in [1] is listed as <5%; in experiment [2] it was >60%.
Take `CCCCCCCCCCCCCCCCCCCCCCC[C@@H](O)[C@@H](O)C(=O)N[C@@H](CO[C@H]1O[C@H](CO)[C@H](O)[C@H](O)[C@H]1O)[C@H](O)[C@H](O)CCCCCCCCCCCCCC`: the Activity is 41% in experiment [3] and 138% in experiment [4]. Also, in experiment [5], the Ratio turned out to be 3.4.
As to `CCCCCCCCCCCCCCCCCCCCCCC[C@@H](O)[C@@H](O)C(=O)N[C@@H](CO[C@H]1O[C@H](CO)[C@H](O)[C@H](O)[C@H]1O)[C@H](O)[C@H](O)[C@@H](O)[C@@H](O)CCCCCCCCCCCC`, the Activity was <5% in [1], 5% in experiment [6], 70% in experiment [7] and >60% in experiment [2]. Moreover, in experiment [5], the Ratio stood at 14.
For the molecule `CCCCCCCCCCCCCCCCCCCCCCC[C@@H](O)[C@@H](O)C(=O)N[C@@H](CO[C@H]1O[C@H](CO)[C@H](O)[C@H](O)[C@H]1O)[C@H](O)[C@H](O)[C@@H](O)[C@H](O)CCCCCCCCCCCC`, the Activity worked out at 4.1% in [6], 61% in experiment [8] and 35.3% in [7]. Also, the Ratio in [5] amounted to 8.6. In [9], the result was inactive.
On to `CCCCCCCCCCCCCCCCCCCCCCCCCC(=O)N[C@@H](CO[C@H]1O[C@H](CO)[C@H](O)[C@H](O)[C@H]1O)[C@H](O)CC[C@H](O)CCCCCCCCCCCC`, for which the Activity came to 64% in experiment [3] and 19% in [10].
Regarding `CCCCCCCCCCCCCCCCCCCCCCCCCC(=O)N[C@@H](CO[C@H]1O[C@H](CO)[C@H](O)[C@H](O)[C@H]1O)[C@H](O)CC[C@@H](O)CCCCCCCCCCCC`, the Activity is recorded as 160% in experiment [3] and 75% in [10].
